We go through 37 sequences from the array DNA melting data of Ke et al. (doi:10.1101/2024.01.08.574731).

Series [1] can be described thus: melting temperature; fluorescence melt of hairpins on a sequencing array, two-state fit, raised by 9.35 °C to match UV melts. As to conditions: sodium 0.088 M. A digest of the protocol:
(§1)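 Two-state fits, bootstrapped, provided melting temperature and folding enthalpy from Cy3 fluorescence normalised to pre-quench Cy3 and to control constructs. Library hairpins with annealed Cy3 and quencher oligos were imaged on a sequenced MiSeq flow cell in 50 mM Na-HEPES pH 8.0, 25 mM NaCl, at 2.5 °C intervals up to 60 °C. Four replicates were combined with inverse-variance weighting. A 9.35 °C upward shift was applied to fitted temperatures to match UV melts.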

The nature of series [2]: folding enthalpy; higher = less favourable; fluorescence melt of hairpins on a sequencing array, two-state fit. As to conditions: sodium 0.088 M. A digest of the protocol:
as §1

With GAGAGAGAAATCTCTC ((((((....)))))), in series [1], the Tm came to 45.8 °C. In series [2], the folding enthalpy is -27.6 kcal/mol.

For GAGAGCACGAAAGTGCTC (((..(((....)))))), the Tm in series [1] is 64.1 °C. For the same sequence, the folding enthalpy in series [2] was -7.79 kcal/mol.

Consider GAGAGCCGAAAGGCCCTC (((.(((....))).))), for which the Tm in series [1] turned out to be 51.3 °C. For the same sequence, the folding enthalpy in series [2] was -18.3 kcal/mol.

For GAGAGCGAAAGCTACTC ((((((....))).))), in series [1], the Tm turned out to be 43.7 °C. Further, in series [2], the folding enthalpy is -14.5 kcal/mol.

In the case of GAGAGCGAAAGCTTCCTC ((((((....)))..))), the Tm in series [1] was found to be 27.3 °C. Further, the folding enthalpy in series [2] was -10.7 kcal/mol.

Take GAGAGGACGAAAGTCCTC (((..(((....)))))): in series [1], the Tm is 60.8 °C. In addition, in series [2], the folding enthalpy is -8.73 kcal/mol.

In the case of GAGAGGCGAAAGCCACTC (((.(((....))).))), in series [1], the Tm is 53.3 °C. In addition, the folding enthalpy in series [2] is -20.6 kcal/mol.

As to GAGAGGGCGAAAGCCCTC (((..(((....)))))), the Tm in series [1] came out at 66.5 °C. Further, the folding enthalpy in series [2] is -6.41 kcal/mol.

In the case of GAGAGGGGAAACCCCCTC (((.(((....))).))), the Tm in series [1] stood at 47.9 °C. Moreover, the folding enthalpy in series [2] was -14.9 kcal/mol.

For GAGAGGGGAAACCCTCCC (.(((((....))))).), the Tm in series [1] is 41.2 °C. Further, in series [2], the folding enthalpy is -13.7 kcal/mol.

As for GAGAGGGGAAACCCTCTC (((((((....))))))), in series [1], the Tm worked out at 63.5 °C. For the same sequence, in series [2], the folding enthalpy is -39 kcal/mol.

In the case of GAGAGTGGAAACGCTTTC ((.((.(....).)).)), the Tm in series [1] worked out at 27.3 °C. In series [2], the folding enthalpy was -9.25 kcal/mol.

For the sequence GAGATAGGAAACTATCTC (((((((....))))))), in series [1], the Tm stood at 53.1 °C. Moreover, the folding enthalpy in series [2] was -35 kcal/mol.

As to GAGATCACGAAAGTGCTC (((..(((....)))))), in series [1], the Tm turned out to be 29.9 °C. In series [2], the folding enthalpy was -12.1 kcal/mol.

Regarding GAGATCGAAAGATCTC ((((((....)))))), the Tm in series [1] was determined as 63.2 °C. For the same sequence, the folding enthalpy in series [2] was -38.2 kcal/mol.

Turning to GAGATCGGAAACGACCTC (((.(((....))).))), the Tm in series [1] came out at 42.5 °C. Besides, in series [2], the folding enthalpy was -29.8 kcal/mol.

For GAGATCGGAAACGATCCC (.(((((....))))).), in series [1], the Tm came out at 42.9 °C. Further, the folding enthalpy in series [2] was -12.9 kcal/mol.

GAGATGCCGAAAGGCCTC (((..(((....)))))): the Tm in series [1] was 32.1 °C. The folding enthalpy in series [2] was -10.1 kcal/mol.

In the case of GAGATGCGAAAGCACCTC (((.(((....))).))), the Tm in series [1] was 49 °C. Moreover, the folding enthalpy in series [2] is -23.9 kcal/mol.

GAGATGGGAAACCACCTC (((.(((....))).))): the Tm in series [1] came out at 36.1 °C. The folding enthalpy in series [2] is -31.1 kcal/mol.

As for GAGATTCCGAAAGGACTC (((..(((....)))))), the Tm in series [1] was 30.5 °C. Further, the folding enthalpy in series [2] was -12.2 kcal/mol.

On to GAGATTGGAAACAACCTC (((.(((....))).))), for which the Tm in series [1] is 32 °C. In series [2], the folding enthalpy was -21 kcal/mol.

On to GAGATTGGAAACAGTCTC ((((.((....)).)))), for which, in series [1], the Tm came to 40.8 °C. In addition, in series [2], the folding enthalpy was -27.4 kcal/mol.

Take GAGCAACGAAAGTTCTC (((.(((....)))))): the Tm in series [1] turned out to be 35.6 °C. Moreover, the folding enthalpy in series [2] is -20.1 kcal/mol.

With GAGCAAGGAAACTTGCCC (.(((((....))))).), the Tm in series [1] turned out to be 41 °C. Besides, the folding enthalpy in series [2] was -11 kcal/mol.

Turning to GAGCACCGAAAGGTACTC (((.(((....))).))), in series [1], the Tm was determined as 50 °C. Further, the folding enthalpy in series [2] was -36.7 kcal/mol.

On to GAGCACGAAAGTGGACTC ((((((....)))..))), for which the Tm in series [1] was 48.7 °C. For the same sequence, the folding enthalpy in series [2] was -14.2 kcal/mol.

With GAGCACGAAAGTGGTCTC ((((((....)))..))), the Tm in series [1] came out at 60 °C. In addition, the folding enthalpy in series [2] is -24 kcal/mol.

As for GAGCACGGAAACACGCTC ((((..(....)..)))), in series [1], the Tm turned out to be 37 °C. The folding enthalpy in series [2] is -28.3 kcal/mol.

Regarding GAGCAGCCGAAAGGCCTC (((..(((....)))))), the Tm in series [1] worked out at 31.7 °C. The folding enthalpy in series [2] is -10.8 kcal/mol.

In the case of GAGCAGGCGAAAGCCCTC (((..(((....)))))), the Tm in series [1] came to 31.7 °C. For the same sequence, the folding enthalpy in series [2] was -9.52 kcal/mol.

For GAGCATGGAAACATGCTC (((((((....))))))), in series [1], the Tm was 67.5 °C. For the same sequence, in series [2], the folding enthalpy was -37.1 kcal/mol.

On to GAGCCAGAAATGGCTC ((((((....)))))), for which the Tm in series [1] was determined as 66.8 °C. Further, in series [2], the folding enthalpy is -32.4 kcal/mol.

For GAGCCCCGAAAGGGACTC (((.(((....))).))), the Tm in series [1] worked out at 58.6 °C. For the same sequence, the folding enthalpy in series [2] was -35.2 kcal/mol.

With GAGCCCCGAAAGGGCCTC (((.(((....))).))), the Tm in series [1] came to 47.3 °C. In addition, the folding enthalpy in series [2] was -14.6 kcal/mol.

On to GAGCCCGAAAGGGAACTC ((((((....)))..))), for which the Tm in series [1] came to 47.5 °C. In series [2], the folding enthalpy is -16.4 kcal/mol.

Turning to GAGCCCGAAAGGGCCCTC ((((((....)))..))), in series [1], the Tm stood at 47.6 °C. Besides, the folding enthalpy in series [2] is -9.76 kcal/mol.
